Experimental findings from ChEMBL document CHEMBL1133021, “1,3,5-Trialkyl-2,4,6-triiodobenzenes: novel X-ray contrast agents for gastrointestinal imaging” (J Med Chem, 2000) are described below.

The species entered for one data set is Homo sapiens. As to the kind of experiment: Compound (4 uM) was evaluated for the half-life period in humans after incubation with microsomes for 60 min. The following applies: Microsome.
Data set [1] concerns Cricetinae gen. sp. As to the kind of experiment: Number of hamsters (female) with follicular cell mitotic figures above the control value, to that of total number of tested at 4.56 g/kg of compound in iodinated form administered orally; 3/3. It counts as functional, Cricetulus griseus.
The species entered for data set [2] is Cricetulus griseus. As to the kind of experiment: Compound (4 uM) was evaluated for the half-life period in hamster after incubation with microsomes for 60 min. The following applies: Microsome. It counts as functional. In short, it runs like this: (§1)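 Liver microsomes from male Sprague-Dawley rat, male golden Syrian hamster or human, incubated with substrate at 4 µM. Duplicate incubates were sampled at 0, 15, 30 and 60 min, quenched with saturated zinc sulfate and extracted with propan-2-ol. Samples were analysed by isocratic reversed-phase C8 HPLC (65% i-PrOH/water, 0.1% TFA). Values were normalized to the 0 min control to derive half-life (n = 2).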

Data set [3] deals with Mus musculus. As to the kind of experiment: Toxicity in mice evaluated, after a single dose of compound containing 2.28 g/kg of iodinated form administered as 20 ml/kg solution; NT=No toxicity. It counts as organism-based. The following applies: in vivo, 2280 mg/kg. In a few lines: (§2)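 Mice, 3 per dose group, received a single oral dose of the test agent as a mineral oil-in-water emulsion. Doses were 10, 20 or 40 mL/kg, about 1-, 2- and 4-fold the anticipated human dose of 114 mg I/mL. Emulsion vehicle alone at 40 mL/kg was the control. Clinical signs and mortality were checked several times on the dosing day, then daily for 7 days. Body weight was taken at 24 h and 1 week, and survivors were necropsied on day 7. Read-out was deaths over animals dosed.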

The subject of data set [4] is Mus musculus. The experiment in a line: Mortality observed in mouse tested for murine toxicity after a single dose of compound (7.00 g/kg) containing iodinated form (4.56 g/kg) of it, administered as 40 mL/kg solution; 0/3. It is filed as functional. In a few lines: as §2
Data set [5] relates to Cricetinae gen. sp. As to the kind of experiment: Number of hamsters (male) with follicular cell necrosis over the total number of tested at 4.56 g/kg of compound in iodinated form administered orally; 3/3. It is filed as functional, Cricetulus griseus.
Data set [6] relates to Cricetinae gen. sp. The experiment in a line: Number of hamsters (female) with follicular cell dilation over the total number of tested at 4.56 g/kg of compound in iodinated form administered orally; 3/3. It is filed as functional, Cricetulus griseus.
For data set [7], the system named is Cricetinae gen. sp. The experiment in a line: Number of hamsters (male) with follicular cell mitotic figures above the control value, to that of total number of tested at 4.56 g/kg of compound in iodinated form administered orally; 3/3. It counts as functional, Cricetulus griseus.
Data set [8] is filed under the species Cricetulus griseus. The experiment in a line: Percent of compound (40 uM) present in unmetabolized form in hamsters after incubation with microsomes for 60 min. It counts as functional. The following applies: Microsome. In short, it runs like this:
(§3)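 Substrate at 40 µM was incubated 60 min with male Sprague-Dawley rat or male golden Syrian hamster liver microsomes, in duplicate, with sampling at 0, 15, 30 and 60 min. Aliquots were zinc sulfate-quenched, propan-2-ol-extracted and run on isocratic reversed-phase C8 HPLC. Intact drug is expressed relative to 0 min control values.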

Data set [9] has as its system Mus musculus. The experiment in a line: Toxicity in mice evaluated, after a single dose of compound containing 1.14 g/kg of iodinated form administered as 10 mL/kg solution; NT=No toxicity. The following applies: in vivo, 1140 mg/kg. It is filed as organism-based. In short, it runs like this:
as §2

For data set [10], the system named is Cricetinae gen. sp. As to the kind of experiment: Number of hamsters (female) with follicular cell necrosis over the total number of tested at 4.56 g/kg of compound in iodinated form administered orally; 0/3. It counts as functional, Cricetulus griseus.
Data set [11] relates to Cricetinae gen. sp. The experiment in a line: Number of hamsters (male) with follicular cell dilation over the total number of tested at 4.56 g/kg of compound in iodinated form administered orally; 3/3. It counts as functional, Cricetulus griseus.
The species named for data set [12] is Rattus norvegicus. The experiment in a line: Percent of compound (40 uM) present in unmetabolized form in rats after incubation with microsomes for 60 min. It is filed as functional. The following applies: Microsome. In a few lines: as §3
The species entered for data set [13] is Rattus norvegicus. The experiment in a line: Compound (4 uM) was evaluated for the half-life period in rats after incubation with microsomes for 60 min. The following applies: Microsome. It counts as functional. In short, it runs like this: as §1
Data set [14] relates to Cricetinae gen. sp. The experiment in a line: Number of hamsters (male) with follicular cell necrosis over the total number of tested at 4.56 g/kg of compound in iodinated form administered orally; 0/5. It counts as functional, Cricetulus griseus.
Data set [15] has as its system Cricetinae gen. sp. The experiment in a line: Number of hamsters (male) with follicular cell dilation over the total number of tested at 4.56 g/kg of compound in iodinated form administered orally; 0/5. It counts as functional, Cricetulus griseus.
Data set [16] concerns Cricetinae gen. sp. The experiment in a line: Number of hamsters (male) with follicular cell mitotic figures above the control value, to that of total number of tested at 4.56 g/kg of compound in iodinated form administered orally; 0/5. It is filed as functional, Cricetulus griseus.
The subject of data set [17] is Cricetinae gen. sp. The experiment in a line: Number of hamsters (male) with follicular cell dilation over the total number of tested at 4.56 g/kg of compound in iodinated form administered orally; 1/3. It is filed as functional, Cricetulus griseus.
Data set [18] deals with Cricetinae gen. sp. The experiment in a line: Number of hamsters (female) with follicular cell dilation over the total number of tested at 4.56 g/kg of compound in iodinated form administered orally; 1/3. It counts as functional, Cricetulus griseus.
Data set [19] deals with Cricetinae gen. sp. The experiment in a line: Number of hamsters (male) with follicular cell mitotic figures above the control value, to that of total number of tested at 4.56 g/kg of compound in iodinated form administered orally; 1/3. It counts as functional, Cricetulus griseus.
For data set [20], the system named is Mus musculus. The experiment in a line: Mortality observed in mouse tested for murine toxicity after a single dose of compound (8.49 g/kg) containing iodinated form (4.56 g/kg) of it, administered as 40 mL/kg solution; 0/3. It counts as functional. In short, it runs like this: as §2
For data set [21], the system named is Cricetinae gen. sp. The experiment in a line: Number of hamsters (male) with follicular cell necrosis over the total number of tested at 4.56 g/kg of compound in iodinated form administered orally; 0/3. It is filed as functional, Cricetulus griseus.
The test system of data set [22] is Cricetinae gen. sp. The experiment in a line: Number of hamsters (female) with follicular cell necrosis over the total number of tested at 4.56 g/kg of compound in iodinated form administered orally; 1/6. It counts as functional, Cricetulus griseus.
Data set [23] concerns Cricetinae gen. sp. The experiment in a line: Number of hamsters (female) with follicular cell mitotic figures above the control value, to that of total number of tested at 4.56 g/kg of compound in iodinated form administered orally; 1/3. It is filed as functional, Cricetulus griseus.
Data set [24] concerns Mus musculus. As to the kind of experiment: Mortality observed in mouse tested for murine toxicity, 7 days after a single dose of compound containing 6.53 g/kg of iodinated form, administered as 40 mL/kg solution. It is filed as functional. In a few lines:
as §2

Data set [25] has as its system Mus musculus. The experiment in a line: Mortality observed in mouse tested for murine toxicity after a single dose of compound (12.5 g/kg) containing iodinated form (3.81 g/kg) of it, administered as 10 mL/kg solution; 3/3. It counts as functional.
In data set [26] the test system is Mus musculus. The experiment in a line: Mortality observed in mouse tested for murine toxicity after a single dose of compound (2.80 g/kg) containing iodinated form (0.853 g/kg) of it, administered as 10 mL/kg solution; 1/3. It counts as functional.
Data set [27] concerns Mus musculus. As to the kind of experiment: Mortality observed in mouse tested for murine toxicity after a single dose of compound (5.34 g/kg) containing iodinated form (1.63 g/kg) of it, administered as 10 mL/kg solution; 3/3. It is filed as functional.
In data set [28] the test system is Mus musculus. As to the kind of experiment: Mortality observed in mouse tested for murine toxicity after a single dose of compound (6.26 g/kg) containing iodinated form (1.91 g/kg) of it, administered as 10 mL/kg solution; 1/3. It is filed as functional.
The test system of data set [29] is Mus musculus. The experiment in a line: Mortality observed in mouse tested for murine toxicity, 7 days after a single dose of compound containing 3.27g/kg of iodinated form, administered as 20 ml/kg solution. It counts as functional. In short, it runs like this:
as §2

`CCCCCCC(C)Oc1c(I)cc(I)cc1I` (configuration not stated): the results for the T1/2 in the data set filed under Homo sapiens, in the data set filed under Cricetulus griseus [2] and in the data set filed under Rattus norvegicus [13] were 132 min, 15 min and 36 min, respectively. Also, the Mitotic figures with Cricetinae gen. sp. [1] and with Cricetinae gen. sp. [7] was 3 each time. The Toxicity entry in the data set with Mus musculus [3] and in the data set on Mus musculus [9] was “Not toxic” each time. In addition, the Mortality with Mus musculus [4] is recorded as 0 number of descendants/number of tested. Also, the figures for the Necrosis in the data set with Cricetinae gen. sp. [5] and in the data set on Cricetinae gen. sp. [10] were 2 and 0, respectively. The Dilation with Cricetinae gen. sp. [6] and with Cricetinae gen. sp. [11] was 3 in each case. The Intact in the data set listed under Cricetulus griseus [8] and in the data set listed under Rattus norvegicus [12] was 73% throughout.
In the case of `CC(C)CCCCCc1c(I)c(CCCCCC(C)C)c(I)c(CCCCCC(C)C)c1I`, the Necrosis in the data set with Cricetinae gen. sp. [14] is 0. In the data set on Cricetinae gen. sp. [15], the Dilation amounted to 0. Besides, in the data set on Cricetinae gen. sp. [16], the Mitotic figures was determined as 0.
With `CCCCCCc1c(I)c(CCCCCC)c(I)c(CCCCCC)c1I`, the Dilation in the data set on Cricetinae gen. sp. [17] was 1; with Cricetinae gen. sp. [18], 0. For the same compound, the Toxicity result in the data set with Mus musculus [3] and with Mus musculus [9] was “Not toxic” throughout. The Mitotic figures is reported as 1 in the data set on Cricetinae gen. sp. [19] and 0 in the data set on Cricetinae gen. sp. [23]. Also, in the data set on Mus musculus [20], the Mortality is 0 number of descendants/number of tested. For the same compound, the Necrosis in the data set with Cricetinae gen. sp. [21] and with Cricetinae gen. sp. [22] was 0 each time.
As for `CCOC(=O)CCCCCCCCC(C)c1ccc(I)cc1` (configuration not stated) [IOPHENDYLATE], the Mortality is reported as 100% in the data set with Mus musculus [24]; 3 number of descendants/number of tested in the data set on Mus musculus [25]; 1 number of descendants/number of tested in the data set with Mus musculus [26]; 3 number of descendants/number of tested in the data set with Mus musculus [27]; 1 number of descendants/number of tested in the data set with Mus musculus [28]; 100% with Mus musculus [29].
